Reference: ChEMBL document CHEMBL1629469, “Pharmacophore model for pentamidine analogs active against Plasmodium falciparum” (Eur J Med Chem, 2010)

Columns and labels:
Plasmodium falciparum [1] = experiment: Antimalarial activity against drug -sensitive Plasmodium falciparum NF54 after 48 hrs by [3H]hypoxanthine incorporation assay; assay type: functional, organism-based
How it was run: (§1)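 Asexual erythrocytic parasites in human red cells (1.25% hematocrit, 0.3% parasitemia) exposed to serial drug dilutions in RPMI 1640 with Hepes, AlbuMAX II, bicarbonate and neomycin. Incubation at 37 C under 93% N2/4% CO2/3% O2; [3H]hypoxanthine added after 48 h, then 24 h more. Incorporation counted by scintillation. IC50 taken from sigmoidal curves; four independent runs, each in duplicate; DMSO below 1%.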

Plasmodium falciparum [2] = experiment: Antimalarial activity against chloroquine and pyrimethamine -resistant Plasmodium falciparum K1 after 48 hrs by [3H]hypoxanthine incorporation assay; assay type: functional, organism-based; how it was run: as §1

Row | Compound | IC50 (Plasmodium falciparum [1]) | IC50 (Plasmodium falciparum [2])
1 | CCOC(=O)c1cc(C(=N)N)ccc1OCCCCCOc1ccc(C(=N)N)cc1C(=O)OCC | 97.7 nM | 26.3 nM
2 | Fc1cc(OCCCCCOc2ccc(C3=NCCN3)c(F)c2)ccc1C1=NCCN1 | 50.1 nM | 8.51 nM
3 | c1cc(C2=NCCN2)ccc1OCCCCCOc1ccc(C2=NCCN2)cc1 | 34.7 nM | 3.39 nM
4 | CN1CCN=C1c1ccc(OCCCCCOc2ccc(C3=NCCN3C)cc2)cc1 | 204 nM | 501 nM
5 | N=C(Nc1ccc(OCCCCCOc2ccc(NC(=N)c3ccccc3)cc2)cc1)c1ccccc1 | 34.7 nM | 245 nM
6 | N/N=C(\N)c1ccc(OCCCCCOc2ccc(/C(N)=N/N)cc2)cc1 | 282 nM | 562 nM
7 | CC(C)NC(=N)c1ccc(OCCCCCOc2ccc(C(=N)NC(C)C)c(O)c2)cc1O | 955 nM | 741 nM
8 | CCOC(=O)c1cc(C(=N)N)ccc1OCCCCCOc1ccc(C(=N)N)cc1C(N)=O | 120 nM | 17 nM
9 | Oc1cc(OCCCCCOc2ccc(C3=NCCN3)c(O)c2)ccc1C1=NCCN1 | 58.9 nM | 123 nM
10 | COc1cc(C2=NCCN2)ccc1OCCCCCOc1ccc(C2=NCCN2)cc1OC | 112 nM | 24 nM
11 | CC(=N)Nc1ccc(OCCCCCOc2ccc(NC(C)=N)cc2)cc1 | 468 nM | 57.5 nM
12 | N=C(N)c1ccc(OCCCCCOc2ccc(C(=N)N)cc2Br)c(Br)c1 | 52.5 nM | 18.2 nM
13 | CCOC(=O)c1cc(C2=NCCN2)ccc1OCCCCCOc1ccc(C2=NCCN2)cc1C(=O)OCC | 234 nM | 33.1 nM
14 | N=C(N)c1ccc(OCCCCCOc2ccc(C(=N)N)cc2)cc1 [PENTAMIDINE] | 56.2 nM | 12.3 nM
15 | CCOC(=O)c1cc(C(=N)NC(C)C)ccc1OCCCCCOc1ccc(C(=N)NC(C)C)cc1C(=O)OCC | 28.2 nM | 14.5 nM
16 | N=C(N)c1ccc(OCCCCCOc2ccc(C(=N)N)c(F)c2)cc1F | 81.3 nM | 18.2 nM
17 | CC(C)NC(=N)c1ccc(OCCCCCOc2ccc(C(=N)NC(C)C)c(F)c2)cc1F | 191 nM | 646 nM
18 | N=C(N)c1ccc(OCCCCCOc2ccc(C(=N)N)cc2C(N)=O)c(C(N)=O)c1 | 302 nM | 47.9 nM
19 | CNC(=N)c1ccc(OCCCCCOc2ccc(C(=N)NC)cc2)cc1 | 26.9 nM | 5.01 nM
20 | N=C(N)c1ccc(OCCCCCOc2ccc(C(=N)N)c(O)c2)cc1O | 407 nM | 631 nM
21 | N=C(N)c1ccc(OCCCCCOc2ccc(C(=N)N)cc2Cl)c(Cl)c1 | 105 nM | 32.4 nM
22 | N=C(N)c1ccc(SCCCCCSc2ccc(C(=N)N)cc2)cc1 | 34.7 nM | 23.4 nM
